Assay results: PMC3121894 (Journal of molecular biology, 2011)
Like-named read-outs stand apart in the source and are kept apart here. Blank lines part the entries; values can stand above or below the compound they belong to. Where a SMILES comes first, the peptide text is derived from it. The star is where a group is joined. 5FAM = O=C1OC2(c3ccc(O)cc3Oc3cc(O)ccc32)c2ccc(C(=O)*)cc21

Experiments:
SRPK1(ΔS) [1] = assay: Steady-state kinetic phosphorylation assay, SRPK1; format: biochemical; settings: for Km: substrate SRSF1, pH 7.4, 23° C
How it was run: (§1)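 His6-tagged kinase (full length, N-terminal deletion, or SID deletion with RRQ linker) from E. coli BL21(DE3), Ni-purified; refolded His6-SRSF1 substrate. Reaction: 50 mM MOPS pH 7.4, 10 mM Mg2+, 1 mg/mL BSA, 23 °C, started with 100 μM 32P-ATP (600-1000 cpm/pmol). Quenched in SDS loading buffer; bands excised and counted. Initial velocities vs total SRSF1 or ATP fit to Michaelis-Menten; kcat = Vmax/total enzyme.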

SRPK1(ΔS) [2] = assay: Single turnover phosphorylation, SRPK1; format: biochemical
SRPK1 [3] = target: T1, SRPK1 (Homo sapiens, UniProt Q96SB4); assay: Single turnover phosphorylation, SRPK1; format: biochemical
T1 sequence (Q96SB4 whole entry, species assumed): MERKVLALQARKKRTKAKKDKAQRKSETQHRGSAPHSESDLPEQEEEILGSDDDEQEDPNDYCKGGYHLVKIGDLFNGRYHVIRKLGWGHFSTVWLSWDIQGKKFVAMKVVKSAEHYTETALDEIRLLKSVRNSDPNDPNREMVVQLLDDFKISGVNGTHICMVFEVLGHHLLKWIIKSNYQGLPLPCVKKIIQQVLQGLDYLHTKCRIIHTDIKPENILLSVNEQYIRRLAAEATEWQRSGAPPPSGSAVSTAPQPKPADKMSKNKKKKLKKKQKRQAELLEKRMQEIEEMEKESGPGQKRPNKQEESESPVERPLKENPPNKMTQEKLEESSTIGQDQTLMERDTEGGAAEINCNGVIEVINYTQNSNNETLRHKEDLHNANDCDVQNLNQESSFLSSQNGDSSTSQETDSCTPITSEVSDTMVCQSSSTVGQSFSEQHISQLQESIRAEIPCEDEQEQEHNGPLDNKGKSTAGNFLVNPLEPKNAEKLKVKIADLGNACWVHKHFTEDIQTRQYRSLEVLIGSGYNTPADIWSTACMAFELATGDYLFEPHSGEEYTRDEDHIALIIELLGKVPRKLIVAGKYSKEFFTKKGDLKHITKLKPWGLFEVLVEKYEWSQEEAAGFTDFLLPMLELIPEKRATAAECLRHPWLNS

SRPK1(ΔN) [4] = assay: Steady-state kinetic phosphorylation assay, SRPK1; format: biochemical; settings: for Km: substrate SRSF1, pH 7.4, 23° C
How it was run: as §1

SRPK1 [5] = target: T1, SRPK1; settings: SRPK1 complex with SRSF1; ref [15]; [18]; cited from earlier work
SRPK1(ΔN) [6] = assay: Competition assay; format: biochemical; settings: removal of the N-terminus; wt-SRSF1
Target sequence in this assay (Q96SB4 76-655 limits assumed, stated change not applied): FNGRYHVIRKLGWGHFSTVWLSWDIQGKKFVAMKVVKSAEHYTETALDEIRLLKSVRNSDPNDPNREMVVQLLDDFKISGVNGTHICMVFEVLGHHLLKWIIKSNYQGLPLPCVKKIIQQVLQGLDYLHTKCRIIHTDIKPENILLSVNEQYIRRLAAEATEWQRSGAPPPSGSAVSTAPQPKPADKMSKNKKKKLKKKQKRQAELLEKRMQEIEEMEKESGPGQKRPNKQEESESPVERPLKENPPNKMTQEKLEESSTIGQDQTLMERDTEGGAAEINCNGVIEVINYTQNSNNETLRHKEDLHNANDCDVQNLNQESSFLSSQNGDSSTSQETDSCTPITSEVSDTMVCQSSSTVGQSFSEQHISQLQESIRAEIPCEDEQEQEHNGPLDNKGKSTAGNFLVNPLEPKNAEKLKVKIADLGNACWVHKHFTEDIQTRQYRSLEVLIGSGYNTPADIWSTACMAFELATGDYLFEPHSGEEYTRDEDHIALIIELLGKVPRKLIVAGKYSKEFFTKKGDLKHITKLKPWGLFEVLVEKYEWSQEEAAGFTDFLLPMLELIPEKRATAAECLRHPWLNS

SRPK1 [7] = target: T1, SRPK1; settings: cited from earlier work
SRPK1 [8] = target: T1, SRPK1; assay: Steady-state kinetic phosphorylation assay, SRPK1; format: biochemical
How it was run: as §1

SRPK1(ΔS) [9] = assay: Competition assay; format: biochemical; settings: removal of the SID
SRPK1 [10] = target: T1, SRPK1; assay: Fluorescent Arg-Ser peptide binding, SRPK1; settings: for fluorescence emission change: addition of SRPK1 (25, 50, 75 nM) to 10 nM peptide
[11] = target: SRPK1 (SR-specific protein kinase 1), full-length wild type (UniProt Q96SB4); assay: kinetic competition assay
SRPK1 (SR-specific protein kinase 1), full-length wild type, sequence (Q96SB4 whole entry): as the sequence (Q96SB4 whole entry, species assumed) above

[12] = target: SRPK1(ΔN), SRPK1 lacking the full-length N-terminus; assay: kinetic competition assay
SRPK1(ΔN), SRPK1 lacking the full-length N-terminus, sequence (Q96SB4 71-655, stated change not applied): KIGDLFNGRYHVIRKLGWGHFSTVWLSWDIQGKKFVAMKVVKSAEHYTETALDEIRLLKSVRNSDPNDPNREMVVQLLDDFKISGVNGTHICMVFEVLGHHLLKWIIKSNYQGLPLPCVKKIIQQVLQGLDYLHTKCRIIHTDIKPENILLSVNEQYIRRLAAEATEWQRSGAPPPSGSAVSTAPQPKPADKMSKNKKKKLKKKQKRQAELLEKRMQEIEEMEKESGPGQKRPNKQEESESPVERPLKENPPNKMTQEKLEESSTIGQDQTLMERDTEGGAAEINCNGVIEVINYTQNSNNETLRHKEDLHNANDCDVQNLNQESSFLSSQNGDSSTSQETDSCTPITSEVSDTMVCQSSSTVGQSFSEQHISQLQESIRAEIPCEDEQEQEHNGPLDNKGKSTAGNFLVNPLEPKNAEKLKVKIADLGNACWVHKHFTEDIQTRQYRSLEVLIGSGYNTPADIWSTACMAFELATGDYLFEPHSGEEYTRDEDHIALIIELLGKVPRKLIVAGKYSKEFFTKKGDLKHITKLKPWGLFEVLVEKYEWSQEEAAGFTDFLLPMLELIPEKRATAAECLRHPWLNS

[13] = target: SRPK1(ΔS), SRPK1 lacking the spacer insert domain (SID); assay: kinetic competition assay
SRPK1 [14] = target: T1, SRPK1; format: biochemical; settings: steady-state kinetic studies; data not shown
SRPK1(ΔN) [15] = assay: Fluorescent Arg-Ser peptide binding, SRPK1; settings: removal of the N-terminus; both peptides
[16] = SRPK1 2 μM, SRSF1 100 nM, ^32P-ATP start, double exponential fit
[17] = SRPK1 2 μM, SRSF1 100 nM, double exponential fit
[18] = wild-type kinase, single turnover

Compound: N=C(N)NCCC[C@H](NC(=O)c1ccc2c(c1)C(=O)OC21c2ccc(O)cc2Oc2cc(O)ccc21)C(=O)N[C@@H](CO)C(=O)N[C@@H](CCCNC(=N)N)C(=O)N[C@@H](CO)C(=O)N[C@@H](CCCNC(=N)N)C(=O)N[C@@H](CO)C(=O)N[C@@H](CCCNC(=N)N)C(=O)N[C@@H](CO)C(=O)N[C@@H](CCCNC(=N)N)C(=O)N[C@@H](CO)C(=O)N[C@@H](CCCNC(=N)N)C(=O)N[C@@H](CO)C(=O)N[C@@H](CCCNC(=N)N)C(=O)N[C@@H](CO)C(=O)N[C@@H](CCCNC(=N)N)C(=O)N[C@@H](CO)C(=O)O [Fl-(RS)8] (5FAM-RSRSRSRSRSRSRSRS-OH; N-terminus and C-terminus assumed)
fluorescence emission change (SRPK1 [10]): increases in the fluorescence emission spectra

Compound: RS domain of SRSF1 (domain or fragment)
Ki [11]: 150 nM
Ki [12]: 830 nM
Ki [13]: 140 nM

Further lines, with some results ahead:

rate constant, fast phase (SRPK1 [3]; [16]): 6 min⁻¹
rate constant, slow phase (SRPK1 [3]; [16]): 0.2 min⁻¹
amplitude, fast phase (SRPK1 [3]; [17]): 12 sites
amplitude, slow phase (SRPK1 [3]; [17]): 3 sites
extent of phosphorylation (SRPK1 [3]; SRPK1, single turnover): approx. 15 sites
time to completion of fast phase (SRPK1 [3]; [18]): 1 to 2 min
time to completion of slower phase (SRPK1 [3]; [18]): 20 to 30 min
decrease of SR protein binding affinity (KI) (SRPK1(ΔN) [6]): 2-3 fold
effect of SID removal on KI / binding affinity (SRPK1(ΔS) [9]): no effect
Compound: SRSF1: human alternative splicing factor or ASF/SF2; prototype SR protein, SRPK1 substrate
effect of insert (SID) on Km,SR (SRPK1(ΔS) [1]; SRPK1(ΔS) versus SRPK1): no effect
lowering of turnover (kcat) (SRPK1(ΔS) [1]; SRPK1(ΔS) versus SRPK1): about 5 fold
kcat (SRPK1(ΔS) [1]; SRPK1(ΔS), 50 mM MOPS pH 7.4, 10 mM Mg^2+, 1 mg/mL BSA, ^32P-ATP, 23° C, Michaelis-Menten fit): 0.0733 ± 0.0067 s⁻¹
enhancement of catalysis by insert (kcat/Km,SR) (SRPK1(ΔS) [1]; SRPK1 versus SRPK1(ΔS)): about 5 fold
Km (SRPK1(ΔS) [1]; read-out: Km,SR (Km for SRSF1), SRPK1(ΔS)): 0.12 ± 0.02 µM
extent of phosphorylation (SRPK1(ΔS) [2]): approx 13 sites
increase of Km,SR (SRPK1(ΔN) [4]; SRPK1(ΔN) versus SRPK1): 3 fold
lowering of turnover (kcat) (SRPK1(ΔN) [4]; SRPK1(ΔN) versus SRPK1): about 5 fold
kcat (SRPK1(ΔN) [4]; SRPK1(ΔN), 50 mM MOPS pH 7.4, 10 mM Mg^2+, 1 mg/mL BSA, ^32P-ATP, 23° C, Michaelis-Menten fit): 0.108 ± 0.015 s⁻¹
enhancement of catalysis by N-terminus (kcat/Km,SR) (SRPK1(ΔN) [4]; SRPK1 versus SRPK1(ΔN)): about 20 fold
Km (SRPK1(ΔN) [4]; read-out: Km,SR (Km for SRSF1), SRPK1(ΔN)): 0.63 ± 0.07 µM
Kd (SRPK1 [5]): 20 to 50 nM
serines rapidly phosphorylated in RS1 (SRPK1 [7]; SRSF1, SRPK1, strict C-to-N-terminal direction, ref [7], [10]): 10-12 serines
additional serines slowly modified in RS2 (SRPK1 [7]; SRSF1, SRPK1, shown previously, ref none printed in this sentence): about 3 serines
kcat (SRPK1 [8]; 50 mM MOPS pH 7.4, 10 mM Mg^2+, 1 mg/mL BSA, ^32P-ATP, 23° C, Michaelis-Menten fit): 0.5 ± 0.033 s⁻¹
Km (SRPK1 [8]; read-out: Km,SR (Km for SRSF1), substrate SRSF1, pH 7.4, 23° C): 0.12 ± 0.02 µM

increase of Km,ATP (SRPK1(ΔS) [1]; SID deletion versus SRPK1): 2-5 fold
Km (SRPK1(ΔS) [1]; read-out: Km,ATP (Km for ATP), SRPK1(ΔS)): 28 ± 7 µM
increase of Km,ATP (SRPK1(ΔN) [4]; N-terminal deletion versus SRPK1): 2-5 fold
Km (SRPK1(ΔN) [4]; read-out: Km,ATP (Km for ATP), SRPK1(ΔN)): 9 ± 2 µM
Km (SRPK1 [8]; read-out: Km,ATP (Km for ATP), substrate SRSF1, pH 7.4, 23° C): 5 ± 0.5 µM
Compound: Nc1ncnc2c1ncn2[C@@H]1O[C@H](COP(=O)(O)OP(=O)(O)OP(=O)(O)O)[C@@H](O)[C@H]1O [ATP, reference compound]

reduction of peptide binding affinity (SRPK1(ΔN) [15]): about 15 fold
Compound: N=C(N)NCCC[C@H](NC(=O)c1ccc2c(c1)C(=O)OC21c2ccc(O)cc2Oc2cc(O)ccc21)C(=O)N[C@@H](CO)C(=O)N[C@@H](CCCNC(=N)N)C(=O)N[C@@H](CO)C(=O)N[C@@H](CCCNC(=N)N)C(=O)N[C@@H](CO)C(=O)N[C@@H](CCCNC(=N)N)C(=O)N[C@@H](CO)C(=O)N[C@@H](CCCNC(=N)N)C(=O)N[C@@H](CO)C(=O)N[C@@H](CCCNC(=N)N)C(=O)N[C@@H](CO)C(=O)N[C@@H](CCCNC(=N)N)C(=O)N[C@@H](CO)C(=O)N[C@@H](CCCNC(=N)N)C(=O)N[C@@H](CO)C(=O)N[C@@H](CCCNC(=N)N)C(=O)N[C@@H](CO)C(=O)N[C@@H](CCCNC(=N)N)C(=O)N[C@@H](CO)C(=O)N[C@@H](CCCNC(=N)N)C(=O)N[C@@H](CO)C(=O)N[C@@H](CCCNC(=N)N)C(=O)N[C@@H](CO)C(=O)N[C@@H](CCCNC(=N)N)C(=O)N[C@@H](CO)C(=O)N[C@@H](CCCNC(=N)N)C(=O)N[C@@H](CO)C(=O)N[C@@H](CCCNC(=N)N)C(=O)N[C@@H](CO)C(=O)N[C@@H](CCCNC(=N)N)C(=O)N[C@@H](CO)C(=O)O [Fl-(RS)16] (5FAM-RSRSRSRSRSRSRSRSRSRSRSRSRSRSRSRS-OH; N-terminus and C-terminus assumed)
inhibition of SRSF1 phosphorylation (SRPK1 [14]): competitively inhibits SRSF1 phosphorylation
fluorescence emission change (SRPK1 [10]): increases in the fluorescence emission spectra
affinity of 32-residue peptide compared to the 16-residue peptide (SRPK1 [10]; in all cases (SRPK1, SRPK1(ΔN), SRPK1(ΔS))): either equivalent or a 2-fold greater affinity
